In ChEMBL document CHEMBL4152245, “Design, synthesis and biological evaluation of benzo[cd]indol-2(1H)-ones derivatives as BRD4 inhibitors” (Eur J Med Chem, 2018):
Calls of active or inactive are those of the source. The rule behind the calls is not given here.

Experiments:
A549 = assay: Antiproliferative activity against human A549 cells after 72 hrs by CellTiter-Glo luminescent assay; format: functional, cell-based
Method in brief: (§1)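 HUV-EC-C, MRC5, RPTEC, A549, MDA-MB-231 and 22Rv1 cells seeded at 3×10⁴/mL and exposed to serially diluted compounds or DMSO. Viability read by CellTiter-Glo luminescence. Each dilution point run in triplicate, averaged, and fitted.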

MV4-11 [1] = assay: Cell cycle arrest in human MV4-11 cells assessed as accumulation at G2-phase at 10 uM after 24 hrs by propidium iodide staining based flow cytometry (reference value: 7.76 to 8.93%); format: functional
RPTEC = assay: Antiproliferative activity against human RPTEC cells after 72 hrs by CellTiter-Glo luminescent assay; format: cell-based; method in brief: as §1
MV4-11 [2] = assay: Cell cycle arrest in human MV4-11 cells assessed as accumulation at G1-phase at 5 uM after 24 hrs by propidium iodide staining based flow cytometry (reference value: 61.39 to 63.23%); format: functional
MV4-11 [3] = assay: Cell cycle arrest in human MV4-11 cells assessed as accumulation at G2-phase at 5 uM after 24 hrs by propidium iodide staining based flow cytometry (reference value: 7.76 to 8.93%); format: functional
[4] = molecular target: T1, Bromodomain-containing protein 4 (Homo sapiens, UniProt O60885); assay: Inhibition of BRD4 in human MV4-11 cells assessed as downregulation of CDK6 mRNA expression after 6 hrs by RT-PCR analysis; format: cell-based
Method in brief: (§2)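 MV4-11 cells at 5×10⁵/mL treated 6 h with various compound concentrations or DMSO. c-Myc, Bcl-2 and CDK6 transcripts quantified by qRT-PCR, normalized to B2M by the ΔΔCt method.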

[5] = molecular target: T1, Bromodomain-containing protein 4; assay: Inhibition of BRD4 in human MV4-11 cells assessed as downregulation of c-MYC mRNA expression after 6 hrs by RT-PCR analysis; format: cell-based; method in brief: as §2
MV4-11 [6] = assay: Cell cycle arrest in human MV4-11 cells assessed as accumulation at G1-phase at 10 uM after 24 hrs by propidium iodide staining based flow cytometry (reference value: 61.39 to 63.23%); format: functional
[7] = molecular target: T1, Bromodomain-containing protein 4; assay: Binding affinity to His-tagged BRD4 bromodomain-1 (unknown origin) expressed in Escherichia coli BL21(DE3) assessed as change in melting temperature at 100 uM by SYPRO orange dye based thermal shift assay
Method in brief: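 Buffer of 20 mM HEPES pH 7.4, 100 mM NaCl and 1 mM DTT, with 5× SYPRO Orange and 5 µM BRD4_BD1. Compound at 100 µM or 0.5% DMSO, DMSO matched across wells. Heated at 2.5 °C/min from 25 to 95 °C. Tm compared with the DMSO control.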

MV4-11 [8] = assay: Antiproliferative activity against human MV4-11 cells after 72 hrs by CellTiter-Glo luminescent assay; format: functional, cell-based; conditions: MV4-11, 72 h
Method in brief: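 MV4-11 cells in RPMI 1640 with 10% FBS and 1% penicillin/streptomycin, seeded at 1×10⁵/mL. Compounds or DMSO added about 1 h later, then incubated 72 h. Viability read by CellTiter-Glo luminescence. Each dilution point run in triplicate, averaged, and fitted for IC50.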

[9] = molecular target: T1, Bromodomain-containing protein 4; assay: (§3) Inhibition of His-tagged BRD4 bromodomain-1 (unknown origin) expressed in Escherichia coli BL21(DE3) at 5 uM using SGRGK(Ac)-GG-K(Ac)-GLG-K(Ac)-GGA-K(Ac)-RHRKVGG-K-Biotin as substrate preincubated for 15 mins followed by substrate addition measured after 10 mins by Alphascreen assay relative to control
Method in brief: (§4)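 His-tagged BRD4_BD1 purified by Ni-NTA, anion exchange and gel filtration, tag retained. Assay buffer: 20 mM HEPES pH 7.4, 0.1% BSA, 0.01% Triton X-100, 1 mM DTT. Protein preincubated with compound 15 min at room temperature, biotinylated tetra-acetyl peptide added for 10 min, then streptavidin donor and nickel chelate acceptor beads for 60 min. Compounds screened at 20 and 5 µM; IC50 from three independent experiments.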

MV4-11 [10] = assay: Cell cycle arrest in human MV4-11 cells assessed as accumulation at S-phase at 20 uM after 24 hrs by propidium iodide staining based flow cytometry (reference value: 28.91 to 29.71%); format: functional
HUVEC = assay: Antiproliferative activity against HUVEC after 72 hrs by CellTiter-Glo luminescent assay; format: cell-based; conditions: human; method in brief: as §1
[11] = molecular target: T1, Bromodomain-containing protein 4; assay: as §3, with “at 20” for “at 5”; method in brief: as §4
[12] = molecular target: T1, Bromodomain-containing protein 4; assay: Inhibition of BRD4 in human MV4-11 cells assessed as downregulation of Bcl2 mRNA expression after 6 hrs by RT-PCR analysis; format: cell-based; method in brief: as §2
MV4-11 [13] = assay: Cell cycle arrest in human MV4-11 cells assessed as accumulation at S-phase at 10 uM after 24 hrs by propidium iodide staining based flow cytometry (reference value: 28.91 to 29.71%); format: functional
[14] = molecular target: T1, Bromodomain-containing protein 4; assay: Inhibition of His-tagged BRD4 bromodomain-1 (unknown origin) expressed in Escherichia coli BL21(DE3) using SGRGK(Ac)-GG-K(Ac)-GLG-K(Ac)-GGA-K(Ac)-RHRKVGG-K-Biotin as substrate preincubated for 15 mins followed by substrate addition measured after 10 mins by Alphascreen assay; method in brief: as §4
CWR22R = assay: Antiproliferative activity against human 22Rv1 cells after 72 hrs by CellTiter-Glo luminescent assay; format: functional, cell-based; method in brief: as §1
MV4-11 [15] = assay: Cell cycle arrest in human MV4-11 cells assessed as accumulation at G2-phase at 20 uM after 24 hrs by propidium iodide staining based flow cytometry (reference value: 7.76 to 8.93%); format: functional
MV4-11 [16] = assay: Cell cycle arrest in human MV4-11 cells assessed as accumulation at G1-phase after 24 hrs by propidium iodide staining based flow cytometry; format: functional
MV4-11 [17] = assay: Cell cycle arrest in human MV4-11 cells assessed as accumulation at S-phase at 5 uM after 24 hrs by propidium iodide staining based flow cytometry (reference value: 28.91 to 29.71%); format: functional
MRC5 = assay: Antiproliferative activity against human MRC5 cells after 72 hrs by CellTiter-Glo luminescent assay; format: cell-based; conditions: mrc5, 72 h; method in brief: as §1
MDA-MB-231 = assay: Antiproliferative activity against human MDA-MB-231 cells after 72 hrs by CellTiter-Glo luminescent assay; format: functional, cell-based; method in brief: as §1
[18] = molecular target: T1, Bromodomain-containing protein 4; assay: Inhibition of BRD4 in human MV4-11 cells assessed as downregulation of c-MYC protein expression after 6 hrs by Western blot analysis; format: cell-based
Method in brief: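 MV4-11 cells at 5×10⁵/mL treated 6 h with various compound concentrations or DMSO. Immunoblotted with anti-c-Myc (1:1000, 4 °C overnight), then anti-rabbit secondary (1:10000, 1 h, room temperature).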

MV4-11 [19] = assay: Cell cycle arrest in human MV4-11 cells assessed as accumulation at G1-phase at 20 uM after 24 hrs by propidium iodide staining based flow cytometry (reference value: 61.39 to 63.23%); format: functional
[20] = molecular target: T1, Bromodomain-containing protein 4; assay: Inhibition of BRD4 (unknown origin) by Alphascreen assay; method in brief: as §4

SMILES	inhibition [4]	inhibition [5]	ΔTm [7]	inhibition [9]	inhibition [11]	inhibition [12]	IC50 [14]	inhibition [18]	further results
CCN1C(=O)c2cccc3c(S(=O)(=O)N4CCCC4)ccc1c23	Dose-dependent effect	Dose-dependent effect	3.4 °C	59%	99%	Dose-dependent effect	6.83 µM	Dose-dependent effect	Activity (A549): Active; Activity (MV4-11 [1]): 4%; Activity (RPTEC): Non-Toxic; Activity (MV4-11 [2]): 73%; Activity (MV4-11 [3]): 5.47%; Activity (MV4-11 [6]): 80.04%; IC50 (MV4-11 [8]): 11.7 µM; Activity (MV4-11 [10]): 9.88%; Activity (HUVEC): Non-Toxic; Activity (MV4-11 [13]): 15.95%; Activity (CWR22R): Active; Activity (MV4-11 [15]): 2.9%; Activity (MV4-11 [16]): Dose-dependent effect; Activity (MV4-11 [17]): 21.52%; Activity (MRC5): Non-Toxic; Activity (MDA-MB-231): Active; Activity (MV4-11 [19]): 87.22%
CCN1C(=O)c2cccc3c(S(=O)(=O)N4CCC[C@@H]4C(=O)NN)ccc1c23	Dose-dependent effect	Dose-dependent effect	7.8 °C	93%	100%	Dose-dependent effect	1.02 µM	Dose-dependent effect	
CCN1C(=O)c2cccc3c(S(=O)(=O)NCCO)ccc1c23			13.2 °C	98%	100%		1.55 µM		
CCN1C(=O)c2cccc3c(S(=O)(=O)N4CCC[C@@H]4C(=O)Nc4ccccc4)ccc1c23			13.9 °C	87%	100%		1.43 µM		
CCN1C(=O)c2cccc3c(S(=O)(=O)N4CCC[C@@H]4C(=O)O)ccc1c23	Dose-dependent effect	Dose-dependent effect	10.5 °C	66%	98%	Dose-dependent effect	3.02 µM	Dose-dependent effect	
Cc1sc2c(c1C)C(c1ccc(Cl)cc1)=C[C@@H](CC(=O)OC(C)(C)C)c1nnc(C)n1-2									IC50 [20]: 0.077 µM
